The results in this text go back to ChEMBL document CHEMBL3045650, “Design, synthesis, and 3D-QSAR analysis of novel 1,3,4-oxadiazol-2(3H)-ones as protoporphyrinogen oxidase inhibitors” (J Agric Food Chem, 2010).

In one assay the test system is Digitaria sanguinalis. Briefly: Post-emergence herbicidal activity against Digitaria sanguinalis (hairy crabgrass) assessed as growth inhibition at emulsified concentrate of 150 g/ai ha after 15 days by greenhouse test. It is filed as functional. In a few lines: (§1)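 About 20 seeds sown 1–3 cm deep, grown at 15–30 °C and 50% RH. Monocot seedlings sprayed postemergence at the one-leaf stage with a 100 g/L emulsifiable concentrate (DMF/Tween-80) diluted in water, 150 g ai/ha. Untreated and solvent controls included. Visual rating at 15 days, three replicates.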

The next assay deals with Echinochloa crus-galli. Briefly: Post-emergence herbicidal activity against Echinochloa crus-galli (barnyard grass) assessed as growth inhibition at emulsified concentrate of 150 g/ai ha after 15 days by greenhouse test. The class given is functional. In a few lines: as §1
The test system of the next assay is Eclipta prostrata. Briefly: Post-emergence herbicidal activity against Eclipta prostrata assessed as growth inhibition at emulsified concentrate of 150 g/ai ha after 15 days by greenhouse test. It is filed as functional. In a few lines:
(§2)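 About 20 seeds sown 1–3 cm deep, grown at 15–30 °C and 50% RH. Dicot seedlings sprayed postemergence at the two-leaf stage with a 100 g/L emulsifiable concentrate (DMF/Tween-80) diluted in water, 150 g ai/ha. Untreated and solvent controls included. Visual rating at 15 days, three replicates.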

Another assay deals with Amaranthus retroflexus. The experiment in a line: Post-emergence herbicidal activity against Amaranthus retroflexus assessed as growth inhibition at emulsified concentrate of 150 g/ai ha after 15 days by greenhouse test. The class given is functional. The procedure, abridged: as §2
For a further assay, the system named is Brassica juncea. Briefly: Post-emergence herbicidal activity against Brassica juncea assessed as growth inhibition at emulsified concentrate of 150 g/ai ha after 15 days by greenhouse test. The class given is functional. In a few lines: as §2
In a further assay the test system is Poa annua. The experiment in a line: Post-emergence herbicidal activity against Poa annua assessed as growth inhibition at emulsified concentrate of 150 g/ai ha after 15 days by greenhouse test. The class given is functional. In a few lines: as §1
In assay [1] the target is T1, Protoporphyrinogen oxidase (Homo sapiens, UniProt P50336).
T1 sequence (P50336 whole entry): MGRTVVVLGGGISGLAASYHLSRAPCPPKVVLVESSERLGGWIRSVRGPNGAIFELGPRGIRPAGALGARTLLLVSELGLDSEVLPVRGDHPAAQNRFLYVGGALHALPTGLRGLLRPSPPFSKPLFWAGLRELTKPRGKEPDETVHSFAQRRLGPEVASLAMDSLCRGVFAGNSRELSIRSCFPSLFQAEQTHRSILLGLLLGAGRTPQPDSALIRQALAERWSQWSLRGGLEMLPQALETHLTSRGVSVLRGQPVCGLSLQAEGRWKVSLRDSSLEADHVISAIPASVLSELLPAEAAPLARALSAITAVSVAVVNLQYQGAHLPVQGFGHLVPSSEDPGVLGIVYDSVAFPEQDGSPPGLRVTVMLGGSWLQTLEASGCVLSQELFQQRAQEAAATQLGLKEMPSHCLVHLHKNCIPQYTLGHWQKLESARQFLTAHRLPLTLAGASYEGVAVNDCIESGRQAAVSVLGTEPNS
The experiment in a line: Inhibition of Homo sapiens (human) recombinant protoporphyrinogen oxidase expressed in Escherichia coli JM109 assessed as oxidation of protoporphyrinogen IX substrate by fluorescence assay.

A word on the Ki: it is the dissociation constant of the complex between target and ligand, obtained from inhibition or displacement. For the compound `CCOC(=O)C(C)(C)Sc1nc2cc(-n3nc(C(C)(C)C)oc3=O)c(F)cc2s1`, the “inhibition (INH)” value in the assay on Digitaria sanguinalis came out at 0%; in the assay on Echinochloa crus-galli, 0%; with Eclipta prostrata it was 70%; in the assay on Amaranthus retroflexus, 60%; in the assay with Brassica juncea it was 50%; in the assay with Poa annua, 0%. The Ki in assay [1] was 1540 nM.

With `CCOC(=O)CCCSc1nc2cc(-n3nc(C(C)(C)C)oc3=O)c(Cl)cc2s1`, the “inhibition (INH)” value in the assay on Digitaria sanguinalis is recorded as 0%; in the assay on Echinochloa crus-galli it was 0%; in the assay on Eclipta prostrata it was 0%; in the assay with Amaranthus retroflexus, 50%; in the assay with Brassica juncea it was 0%; in the assay on Poa annua it was 0%. Moreover, the Ki in assay [1] was found to be 2020 nM.

For `COC(=O)/C=C/CSc1nc2cc(-n3nc(C(C)(C)C)oc3=O)c(F)cc2s1`, the “inhibition (INH)” value in the assay with Digitaria sanguinalis was found to be 0%; in the assay on Echinochloa crus-galli, 0%; in the assay with Eclipta prostrata, 50%; with Amaranthus retroflexus, 40%; with Brassica juncea, 40%; in the assay with Poa annua, 0%. In assay [1], the Ki amounted to 7480 nM.

With `CCOC(=O)CCCSc1nc2cc(-n3nc(C(C)(C)C)oc3=O)c(Br)cc2s1`, in assay [1], the Ki is 5830 nM.

Take `C=CCSc1nc2cc(-n3nc(C(C)(C)C)oc3=O)c(F)cc2s1`: the “inhibition (INH)” value with Digitaria sanguinalis was determined as 0%; in the assay on Echinochloa crus-galli it was 0%; in the assay with Eclipta prostrata it was 40%; in the assay with Amaranthus retroflexus, 60%; in the assay with Brassica juncea it was 60%; in the assay on Poa annua it was 0%. The Ki in assay [1] was determined as 15900 nM.

With `CCOC(=O)C(C)Sc1nc2cc(-n3nc(C(C)(C)C)oc3=O)c(Br)cc2s1` (centres undefined), the “inhibition (INH)” value with Digitaria sanguinalis was 0%; with Echinochloa crus-galli it was 0%; with Eclipta prostrata it was 60%; in the assay with Amaranthus retroflexus, 70%; with Brassica juncea, 0%; in the assay on Poa annua, 0%. Further, the Ki in assay [1] is 8130 nM.

With `CC(C)(C)OC(=O)CSc1nc2cc(-n3nc(C(C)(C)C)oc3=O)c(F)cc2s1`, the “inhibition (INH)” value in the assay with Digitaria sanguinalis, in the assay with Echinochloa crus-galli, in the assay on Eclipta prostrata, in the assay with Amaranthus retroflexus, in the assay on Brassica juncea and in the assay with Poa annua was 0% in each case. Further, the Ki in assay [1] came to 1590 nM.

Take `CCOC(=O)C(C)(C)Sc1nc2cc(-n3nc(C(C)(C)C)oc3=O)c(Cl)cc2s1`: the “inhibition (INH)” value is 0% in the assay on Digitaria sanguinalis; 0% in the assay with Echinochloa crus-galli; 50% in the assay with Eclipta prostrata; 50% in the assay with Amaranthus retroflexus; 60% in the assay on Brassica juncea; 0% in the assay with Poa annua. The Ki in assay [1] turned out to be 1350 nM.

For the compound `COC(=O)CSc1nc2cc(-n3nc(C(C)(C)C)oc3=O)c(F)cc2s1`, the “inhibition (INH)” value is 0% in the assay with Digitaria sanguinalis; 0% in the assay with Echinochloa crus-galli; 0% in the assay with Eclipta prostrata; 60% with Amaranthus retroflexus; 0% in the assay with Brassica juncea; 0% in the assay on Poa annua. Further, the Ki in assay [1] turned out to be 3990 nM.

Regarding `COC(=O)Sc1nc2cc(-n3nc(C(C)(C)C)oc3=O)c(F)cc2s1`, the “inhibition (INH)” value in the assay with Digitaria sanguinalis is 0%; in the assay with Echinochloa crus-galli, 0%; in the assay with Eclipta prostrata, 0%; in the assay with Amaranthus retroflexus it was 40%; in the assay with Brassica juncea, 0%; in the assay with Poa annua, 0%. In addition, in assay [1], the Ki is 720 nM.

With `CCOC(=O)CSc1nc2cc(-n3nc(C(C)(C)C)oc3=O)c(Br)cc2s1`, the “inhibition (INH)” value with Digitaria sanguinalis is reported as 0%; in the assay with Echinochloa crus-galli it was 0%; in the assay on Eclipta prostrata, 0%; in the assay on Amaranthus retroflexus, 75%; with Brassica juncea, 0%; in the assay on Poa annua, 0%. Also, the inhibition constant Ki in assay [1] was determined as 6960 nM.

For `CC(C)OC(=O)CSc1nc2cc(-n3nc(C(C)(C)C)oc3=O)c(Cl)cc2s1`, the “inhibition (INH)” value with Digitaria sanguinalis is given as 0%; in the assay on Echinochloa crus-galli, 0%; in the assay with Eclipta prostrata it was 0%; in the assay on Amaranthus retroflexus, 50%; in the assay with Brassica juncea, 0%; with Poa annua it was 0%. In assay [1], the Ki is 2170 nM.

In the case of `CCOC(=O)CCSc1nc2cc(-n3nc(C(C)(C)C)oc3=O)c(Br)cc2s1`, the “inhibition (INH)” value with Digitaria sanguinalis came to 0%; in the assay with Echinochloa crus-galli, 0%; in the assay on Eclipta prostrata it was 30%; with Amaranthus retroflexus it was 0%; in the assay on Brassica juncea it was 0%; in the assay on Poa annua, 0%. In assay [1], the Ki came out at 1690 nM.

With `CCOC(=O)Sc1nc2cc(-n3nc(C(C)(C)C)oc3=O)c(Cl)cc2s1`, the “inhibition (INH)” value was 0% in the assay with Digitaria sanguinalis; 0% with Echinochloa crus-galli; 40% with Eclipta prostrata; 70% in the assay with Amaranthus retroflexus; 70% in the assay on Brassica juncea; 0% in the assay with Poa annua. Also, the Ki in assay [1] is 330 nM.

Regarding `CC(C)OC(=O)CSc1nc2cc(-n3nc(C(C)(C)C)oc3=O)c(Br)cc2s1`, the “inhibition (INH)” value with Digitaria sanguinalis was 0%; in the assay with Echinochloa crus-galli, 0%; in the assay with Eclipta prostrata, 0%; with Amaranthus retroflexus, 75%; in the assay on Brassica juncea it was 0%; in the assay on Poa annua it was 0%. Moreover, the Ki in assay [1] was 5970 nM.

Turning to `CC(C)(C)c1nn(-c2cc3nc(SCC=C(Cl)Cl)sc3cc2F)c(=O)o1`, the “inhibition (INH)” value stood at 40% in the assay with Digitaria sanguinalis; 50% with Echinochloa crus-galli; 60% with Eclipta prostrata; 60% in the assay on Amaranthus retroflexus; 70% with Brassica juncea; 50% with Poa annua. For the same compound, in assay [1], the Ki was 10900 nM.

Turning to `C=CCSc1nc2cc(-n3nc(C(C)(C)C)oc3=O)c(Cl)cc2s1`, the “inhibition (INH)” value with Digitaria sanguinalis was determined as 0%; in the assay with Echinochloa crus-galli, 0%; with Eclipta prostrata, 60%; in the assay with Amaranthus retroflexus, 70%; in the assay with Brassica juncea it was 70%; in the assay with Poa annua, 0%. In assay [1], the Ki stood at 3110 nM.

On to `CC(C)(C)c1nn(-c2cc3nc(SCC=C(Cl)Cl)sc3cc2Cl)c(=O)o1`, for which the “inhibition (INH)” value with Digitaria sanguinalis was 0%; in the assay with Echinochloa crus-galli it was 0%; with Eclipta prostrata, 40%; in the assay with Amaranthus retroflexus, 70%; with Brassica juncea it was 70%; in the assay with Poa annua, 0%. Further, the inhibitory constant (Ki) in assay [1] stood at 10200 nM.

Take `CC(C)(C)OC(=O)CSc1nc2cc(-n3nc(C(C)(C)C)oc3=O)c(Cl)cc2s1`: the “inhibition (INH)” value with Digitaria sanguinalis is reported as 0%; in the assay with Echinochloa crus-galli it was 0%; in the assay on Eclipta prostrata, 30%; with Amaranthus retroflexus, 40%; in the assay on Brassica juncea, 50%; in the assay on Poa annua it was 0%. Also, in assay [1], the inhibition constant (Ki) turned out to be 840 nM.

In the case of `COC(=O)CSc1nc2cc(-n3nc(C(C)(C)C)oc3=O)c(Cl)cc2s1`, the “inhibition (INH)” value in the assay with Digitaria sanguinalis worked out at 0%; with Echinochloa crus-galli it was 0%; with Eclipta prostrata, 50%; in the assay on Amaranthus retroflexus, 70%; in the assay with Brassica juncea, 0%; in the assay with Poa annua, 0%. The Ki in assay [1] came out at 1070 nM.

For `CCOC(=O)CSc1nc2cc(-n3nc(C(C)(C)C)oc3=O)c(Cl)cc2s1`, the “inhibition (INH)” value is listed as 0% with Digitaria sanguinalis; 0% in the assay on Echinochloa crus-galli; 60% in the assay on Eclipta prostrata; 70% in the assay with Amaranthus retroflexus; 50% in the assay on Brassica juncea; 0% in the assay with Poa annua. For the same compound, the inhibitory constant (Ki) in assay [1] turned out to be 1010 nM.

As to `C#CCSc1nc2cc(-n3nc(C(C)(C)C)oc3=O)c(Cl)cc2s1`, the Ki in assay [1] came to 8610 nM.

Regarding `CC(C)(C)c1nn(-c2cc3nc(SCC=C(Cl)Cl)sc3cc2Br)c(=O)o1`, the Ki in assay [1] was 18600 nM.

In the case of `Cc1nn(-c2cc(NS(C)(=O)=O)c(Cl)cc2Cl)c(=O)n1C(F)F` [SULFENTRAZONE], the “inhibition (INH)” value in the assay with Digitaria sanguinalis is on record as 70%; with Echinochloa crus-galli, 75%; in the assay with Eclipta prostrata, 100%; with Amaranthus retroflexus, 100%; in the assay on Brassica juncea, 100%. Moreover, the Ki in assay [1] came out at 720 nM.
